# An excerpt weighted towards active compounds, which were near 2.1% of everything screened.
# STAT3 act – IL-6 driven STAT3 reporter potentiators, primary screen, U3A cells, luciferase, luminescence, MLSCN library; IL-6 STAT3-luciferase reporter; 100% = signal with IL-6 EC80 alone; AID 871, 2007; activation (% of control), % at 5.6 µM; actives 0.91% (n = 190,000);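 active = activation above the screen-wide mean of compound activation plus 3 SD, cut at about 130% in these data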;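 also: 0% = background luminescence of wells with medium and substrate only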
#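 Test system: human U3A cells carrying STAT3-luciferase construct; control set: IL-6-only wells as 100% reference; timing: compound pre-incubation 1 h before IL-6, then 6 h stimulation at 37 °C; also added: IL-6 stimulus at 33 ng/mL final; evaluation: % activation versus median of IL-6-stimulated wells; detection: reporter luminescence signal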
# STAT3 blocker – IL-6 driven STAT3 reporter inhibitors, primary screen, U3A cells, luciferase, luminescence, MLSCN library; IL-6 STAT3-luciferase reporter; host cell line lacks STAT1; inhibition, % at 5.5 µM; actives 0.89% (n = 190,000);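 active = inhibition above the mean inhibition across all screened compounds plus 3 SD, cut at about 44% in these data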;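 also: 0% = DMSO only wells and 100% = 100 µM nifuroxazide control wells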
# STAT1 inh – STAT1 signaling inhibitors, primary screen, cell-based, HTS, luciferase reporter; NIH 3T3 STAT1-luciferase reporter, IFN-gamma, luminescence; inhibition, % at 5.5 µM; actives 0.35% (n = 200,000);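 active = inhibition above a set limit, the mean inhibition across all tested compounds plus 3 SD, cut at about 34% in these data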;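 also: 0% = IFN-gamma with DMSO and 100% = IFN-gamma with 300 µM nifuroxazide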
# TNF death inh – inhibitors of TNF-alpha triggered necroptosis, primary screen, cell-based, Jurkat FADD-/-, single concentration. activation (protection from cell death), % at 10 µM. Jurkat FADD-/- TNF necroptosis rescue, ATP luminescence, 24 h; 0 = TNF only, 100 = no-TNF cells. actives 0.068% (n = 220,000);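 active = activation, meaning protection from cell death, of at least 50% relative to plate controls; inactive = activation below 50%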;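 also: necroptosis triggered by 40 ng/mL TNF-alpha added together with compound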
# zVAD death inh – inhibitors of zVAD-triggered necroptosis, primary screen, L929 cells. L929 zVAD necroptosis rescue, ATP luminescence, 24 h; with zVAD 60 µM. viability rescue, % at 10 µM. actives 0.38% (n = 220,000);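 active = activation, scaled between plate controls, above about 75%, limit read from the data; inactive = activation under that limit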;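 also: 0% = zVAD with DMSO and 100% = DMSO alone without zVAD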
# zVAD death conf – inhibitors of zVAD-triggered necroptosis in L929, confirmation, L929 cells, duplicate runs. actives 16% (n = 760). L929 zVAD-induced necroptosis rescue, ATP luminescence, 24 h. shares compounds with zVAD death inh. AID 463117, 2010. activation (protection from necroptosis), % at 10 µM;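 active = mean protection from necroptosis of at least 50% over duplicate tests; inactive = mean protection below 50%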;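 also: 0% = cells with zVAD alone and 100% = vehicle cells without zVAD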
# * marks the source's active call; other numbers are inactive results; . = no result given.
SMILES,STAT3 act,STAT3 blocker,STAT1 inh,TNF death inh,zVAD death inh,zVAD death conf
N#C/C(=C\C=C\c1ccccc1[N+](=O)[O-])C(=O)NC1CCCCC1,117,-11,12,-2,75*,0
COc1cc2oc(-c3ccc(O)cc3)cc(=O)c2c(O)c1OC,.,.,.,-11,78*,42
C/C(=N\OCC(=O)Nc1ccc2c(c1)OCCO2)c1ccc2c(c1)OCCO2,104,1,-6,1,86*,4
COc1ccc(C(=O)OCC(=O)NC(=O)NC(C)C)cc1OC,99,4,-2,0,77*,1
Brc1ccc(/C=N/Nc2ccccn2)cc1,85,22,-38,15,78*,4
O=C(/C=C/c1ccccc1Cl)Nc1cccc(S(=O)(=O)NC2=NCCCCC2)c1,99,5,-8,3,2,.
CC1CC(C)(C)N(C(=O)CN2C(=O)c3ccccc3C2=O)c2ccccc21 (centres undefined),95,7,9,2,0,.
COc1ccc(Cc2noc(CN(C)CC3(N4CCOCC4)CCCCC3)n2)cc1OC,97,7,11,0,-1,.
N=c1c2c(ncn1CCN1CCOCC1)Oc1ccc3ccccc3c1C2c1ccccc1 (centres undefined),102,4,7,-4,2,.
Cc1cccc(N2C(=O)CS/C2=N\NC(=O)c2cccnc2)c1C,103,-1,-6,0,2,.
Fc1ccc(NCc2ccccc2F)cc1Cl,96,12,-9,12,0,.
CC(=O)Oc1ccc(/C=N/NC(=S)Nc2ccccc2)cc1,81,21,-68,1,2,.
C/C(=N\OC(=O)c1ccc(Br)cc1)c1ccccn1,112,-14,-6,1,0,.
COc1ccc2c(c1)oc(=O)c1cc(OC)ccc12,.,.,-60,-1,50,.
COc1cc(/C=N/Nc2ccc(C(F)(F)F)cn2)ccc1O,85,25,-22,45,79*,93*
Cc1cccc(-c2nnc3n2N=C(c2ccccc2)CS3)c1,87,18,3,-2,0,.
O=C1NCCCC2c3c(cc(Br)c(O)c3Br)OC12N1CCOCC1 (centres undefined),91,12,-4,-1,0,.
COc1ccc(-n2cnc3ccccc32)cc1,118,-15,-9,0,80*,38
O=C(COc1ccc(Cl)cc1Cl)N/N=C1\CCCc2ccccc21,88,20,0,-6,0,.
O=C1C2CCCN2C(=O)N1CCCCN1CCN(c2ccccc2)CC1 (centres undefined),80,26,0,1,0,.
COc1ccc(/C=C/c2nc(-c3ccccc3O)n[nH]2)cc1OC,93,12,-6,1,81*,4
Cc1ccccc1C(=O)Nc1ccc(C(=O)N/N=C/c2ccncc2)cc1,99,12,2,0,0,.
O=S(=O)(Nc1cccc2ncccc12)c1cccs1,115,-11,11,5,79*,40
Cc1csc(NC(=O)CSc2nsc(SCC(=O)Nc3nc(C)cs3)c2C#N)n1,80,25,-35,-7,76*,53*
O=[N+]([O-])c1ccc(/C=N/Nc2ncc(-c3ccccc3)cn2)cc1,90,14,-3,1,79*,2
SMILES,STAT3 act,STAT3 blocker,STAT1 inh,TNF death inh,zVAD death inh,zVAD death conf
COc1ccc(CC(=O)N/N=C/C=C/c2cccc([N+](=O)[O-])c2)cc1OC,.,.,.,7,1,.
CC(=O)c1c(C)nc(Nc2nc3ccccc3s2)nc1C,.,.,.,0,0,.
C=CCSc1nnc(-c2cc3c(C(F)(F)F)nn(C)c3s2)n1C,95,12,4,0,1,.
CC1=NN(c2ccccc2)C(=O)/C1=C\c1cc(C)n(-c2ccccc2)c1C,105,-12,-3,3,88*,2
CCCCN1C(=O)C(=O)NC[C@@H]1C(C)O (some centres undefined),.,.,.,1,1,.
CCOC(=O)c1cnn(-c2ccccn2)c1N,94,12,-24,-1,1,.
Cc1ccc(C)c(C2=NNC(=NCc3ccccc3)SC2)c1,104,0,-9,95*,77*,25
Cc1ccc(N/C=C/C(=O)c2ccc(C)cc2)cc1,81,28,-48,0,0,.
CC1CCCCC1NC(=O)Cn1nnc(-c2ccc(Cl)cc2)n1 (centres undefined),93,12,-2,-1,78*,3
COc1cc(/C=N/Nc2nc3ccccc3s2)cc([N+](=O)[O-])c1O,.,.,.,25,76*,1
CCOc1ccc(/C=C/C(=O)c2cc(Br)ccc(=O)c2O)cc1,112,-15,7,-1,0,.
Cc1cc(C(=O)COc2cccc(-n3cnnn3)c2)c(C)n1-c1ccccc1,86,20,-20,-7,81*,36
CC(=O)n1nc(-c2ccccc2)nc1NCc1cccs1,101,2,-23,2,86*,5
CC(C)(C)c1ccc(NC(=O)Nc2ccc(OCC(=O)N3CCOCC3)cc2)cc1,95,12,-38,2,80*,40
COc1ccccc1-c1nc(-c2ccccn2)no1,42,75*,36*,-8,1,.
COC(=O)C(C(C)=O)C1=C/C(=N\S(=O)(=O)c2ccc(C)cc2)c2ccccc2C1=O (centres undefined),114,-11,11,-4,1,.
Nc1[nH]nc2nc(N3CCOCC3)nc(-c3ccccc3)c12,102,1,-7,0,92*,39
Cc1ccc(N2C(=O)c3ccccc3C2Nc2ccccc2F)nc1 (centres undefined),96,10,7,0,0,.
O=[N+]([O-])c1cc(/C=N/NC(=S)Nc2ccccc2Cl)ccc1Cl,100,4,-17,4,2,.
CCn1cc(C(=O)N2CCN(c3ccc(OC)cc3)CC2)c(=O)c2cc(S(=O)(=O)N3CCCCC3)ccc21,110,-9,6,2,-1,.
Oc1c(Br)cc(/C=N/NC(=S)NCc2ccco2)cc1Br,.,.,.,3,0,.
COc1cc(/C=N/Nc2nc3ccccc3s2)ccc1OC(=O)c1ccccc1F,119,-27,-4,31,75*,75*
CC(=O)c1c(C)n(CC(=O)NCc2ccc3c(c2)OCO3)c2ccccc12,74,34,26,-4,-1,.
S=c1[nH]nc(-c2ccco2)n1/N=C/C(Cl)=C/c1ccccc1,.,.,.,-9,77*,4
Cc1ccc2c(c1)C(C)CC(C)(C)N2C(=O)NC1CCCCC1 (centres undefined),108,-5,0,7,88*,82*
Cc1ccc(S(=O)(=O)/N=C(\Nc2cccc(C)c2)Nc2nc(C)cc(C)n2)cc1,98,4,-6,2,-1,.
C(=N\Nc1ccccn1)/c1c[nH]c2ccccc12,.,.,.,15,92*,55*
Cc1ccc(C(=O)Nc2ccc([N+](=O)[O-])cn2)o1,87,16,-17,0,2,.
